# Reference: the EternaBench riboswitch data
# Test system: MS2 coat protein
# Assay: apparent Kd, MS2 coat protein; higher = weaker binding; RNA-MaP array
# In short: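 On an Illumina sequencing chip, sequenced DNA templates served for transcription of the designed RNAs, which were then bound at room temperature by fluorescently labeled MS2 coat protein at 1.5 nM to 3 μM, with or without input ligand. Apparent Kd is the median of the fits to each cluster's binding curve. Only designs measured on at least 10 clusters were kept.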
# [1] = designed as: OFF switch for flavin mononucleotide, no ligand
# [2] = ligand present: flavin mononucleotide, designed as: OFF switch for flavin mononucleotide
# [3] = designed as: OFF switch for tryptophan, no ligand
# [4] = ligand present: tryptophan, designed as: OFF switch for tryptophan
# [5] = designed as: ON switch for flavin mononucleotide, no ligand
# [6] = ligand present: flavin mononucleotide, designed as: ON switch for flavin mononucleotide
# [7] = designed as: ON switch for theophylline, no ligand
# [8] = ligand present: theophylline, designed as: ON switch for theophylline
Sequence,apparent Kd [1] [nM],apparent Kd [2] [nM],apparent Kd [5] [nM],apparent Kd [6] [nM],other results
CGAGUCUAGGAGAAGGCAUACAUGAGGAUCACCCAUGUCAAAGGGCACGUAACGAUAAUCCACCAUGAGGAUAUCCUGUUUAGA,26.3,21.7,–,–,–
CGAUGCGCAUUAUCCCACUGGUAUGAGUCUCGAGGACCGGUACGGCCGCCACUCGCUACCGUACAUGAGGAUCACCCAUGUAUUA,–,–,–,–,apparent Kd [3]: 28 nM; apparent Kd [4]: 45.9 nM
CCAAUAUCUAUAGGAUAUCAAUGACCAAACUGAACAUGAGGAUCACCCAUGUAGUGAGUGACUUAUGAGAAGGAUAGACGUACC,–,–,104,22.9,–
AUAUCAGGGUAGAAGGCAGCAUCAACAUGAGGAUCACCCAUGUAUAGGCACGUAGCCGCACGUGCUGAGGAUAUACGUUAUAAU,–,–,16.4,6.41,–
CUGGUUGCCGGUUGCGACACAUGAGGAUCACCCAUGUAUACCGAGGAUAUGUGGAGCUGUAGAUGACAGAAGGCGGUGAGUAUC,–,–,53.7,38.1,–
CGACAUUCAGGAUAUACAUGAGGAUCACCCAUGUUGAGAAGCACAAGAUACCAUAAAAGUAGAAGGGAACAAAA,13.3,9.81,–,–,–
ACUCUAGAAUAGAAGGCCUGAGGAAGUAGUAAAGGAGGAUAUAUCAUACGAAAUUCACAUGAGGAUCACCCAUGUUGCGCAGAC,–,–,21.2,12.4,–
ACCUCAAUGGAUGAUACCAGCUCAAGGACGAACAUGAGGAUCACCCAUGUGACGUGGUGUAGCCCUUGGCAGCAUACUGACACCU,–,–,–,–,apparent Kd [7]: 39.4 nM; apparent Kd [8]: 21.3 nM
UUUGCUACCUAGAAGGCUGACGAGACAUGAGGAUCACCCAUGUUGGAAAUUCUUACGGCAAUGGCAGAGGAUAUAGGACGAAAA,7.66,11.3,–,–,–
CAACUGGCAGAGGAUACCAGAUCAUUUAGAAACAUGAGGAUCACCCAUGUCGUAAGGAUAAUCCCUUGGCAGCCUAUCCGCCUCG,–,–,–,–,apparent Kd [7]: 13.2 nM; apparent Kd [8]: 10.8 nM
CCAUGACAUGAGGAUCACCCAUGUGGGUGCAGACAAGGAUAUAGUAAGAAUAGGAUAGAUCUAGAAGGUGUCAUUA,–,–,528,282,–
ACCCGAGAUACAGGAUAUGCGUCCGCGUGAGCCAUGGUUAAAGCACAUGAGGAUCACCCAUGUUGGCAGAAGGGAAUCUCAUGA,53.7,19.3,–,–,–
GAGGAGUAGUAGUCCGACACAUGAGGAUCACCCAUGUUAUGGAGAAGGCCGGAUCUGAGUAGAGCGGAGGAUAUCCUGAAUUAA,–,–,26.7,19.8,–
UCCUUUAGACAUGAGGAUCACCCAUGUAGCCUCACUGUUCGUAGAAGGACACCGCUGUUCAAGCUGUAGGAUAUACGGAGGAUC,468,319,–,–,–
GUCAAAUGUCAGAAGGUAGUGAUGUACUAAGGCUAAGGAUAUGAAGAAAAGAAAAUUACCGUUGACAUGAGGAUCACCCAUGUC,–,–,13.8,9.86,–
UUUUUUUAACAGAAGGACAGACAUAUGAGGGACAUGAGGAUCACCCAUGUGUGCUCGCGUAGGCUGUAGGAUAUGUAGUGCUGG,11.2,8.19,–,–,–
CCUUCAGAUGAGAAGGCCAUCUACGGCUGGACACGGCAGUAACAUGAGGAUCACCCAUGUUUAAUGGAGGAUAUCAACGGAAGC,–,–,12.3,8.94,–
AUUACAAGCACAGGAUAUAACAGUUGGUUCACAUGAGGAUCACCCAUGUAGCAUUGGGAAGUAGCUUAGAAGGGUGAGGUGGUU,–,–,183,107,–
CGCGUCCCGGACGAUACCAGAUAUGAGCGACACAUGAGGAUCACCCAUGUCAAUCAUGAGAUCCCUUGGCAGCGUUUGCACAACU,–,–,–,–,apparent Kd [7]: 162 nM; apparent Kd [8]: 209 nM
CGUUAGACAGGAUAUACACUGGGAAGCGCGGUUUGCGGGAGACAUGAGGAUCACCCAUGUAGAAGGGUCCGGCA,9.14,9.4,–,–,–
AACGGUGCGCGAGGAUAUCACGUACCAAGAGGAUGAGAAGGCGCGCGUACAGGUUGGUGAACAUGAGGAUCACCCAUGUGGUAC,99.5,87.2,–,–,–

Sequence,apparent Kd [1] [nM],apparent Kd [2] [nM],apparent Kd [5] [nM],apparent Kd [6] [nM],other results
UACAAAGAAUAGGAUAUCGAGAGGUAAUUUGGGCGAGAAGGAUUCACAUGAGGAUCACCCAUGUAGGCGGAUCU,30.7,40.9,–,–,–
GCUCAUUGCGAGGAUAUUGGAAGAGUGUAAACUCAAGAAGGCGCAACAUGAGGAUCACCCAUGUGAACCCAAAU,7.91,14,–,–,–
UCACGUCGCCGAGGAUAUGAUUACCGCUCUCCAUCAGAAGGCGGCGCGUGGUCCACAACAUGAGGAUCACCCAUGUCGAUUGAG,–,–,64.9,10.7,–
GUGAAGUUAGUGAGCGUUAGUCAAGCCAAACGAGGACCGGUACGGCCGCCACUCGCGCAUCGACAUGAGGAUCACCCAUGUGCCG,–,–,–,–,apparent Kd [3]: 14.6 nM; apparent Kd [4]: 17.7 nM
AUUAGACAAGGAUAUACAAGUCGUAUCGGCGCUGGGUGUAUACAUGAGGAUCACCCAUGUAGAAGGUGUGCUAU,101,190,–,–,–
UGACUAAAGGAGAAGGGCCACUCCAUUACUUCGGCAGGAUAUCCAUAAACAUGAGGAUCACCCAUGUACAUACAUUGGACGGCG,–,–,8.62,7.73,–
CCGACUCGCGUAGAGGAUAUGUAAUAAAAUACAUGAGGAUCACCCAUGUGAGACCGGGUGUCUCCACAGAAGGCUAUCGUGUCGUA,–,–,133,–,–
UUCAUGUUAGGAUAUAGUGUAAGAGCGGGCGGGACUCUAUUCUAGAAGGAACAUGAGGAUCACCCAUGUUAAGG,213,124,–,–,–
CACGAUACUACAGGAUAUGCCGGUUACCAAUCUGCAGAAGGGUAGAUUAGUCUAACAUGAGGAUCACCCAUGUACCUCUCAUGU,208,248,–,–,–
CUCAGUGUGUAGAAGGUUUGCAUAGAAACAUCAAAAGGAUAUACAUGGUGAAGCCUUGAAACAUGAGGAUCACCCAUGUCUACG,–,–,632,392,–
AGGUCCGGAGAGAAGGCCGACUUUGUAAUACACGGAGGAUAUCUACCACAUGAGGAUCACCCAUGUCCACACCGCAAGUUGUAA,–,–,15,10.8,–
AACCACAUGAGGAUCACCCAUGUGACCGCUCGAGGACCGGUACGGCCGCCACUCGUGGAGGGACUUAUGCGUUAUCCGGGUAAAU,–,–,–,–,"apparent Kd (designed as: ON switch for tryptophan, no ligand): 19.4 nM; apparent Kd (ligand present: tryptophan, designed as: ON switch for tryptophan): 22.6 nM"
GCUCCGCUAGCAGGAUAUGUAGGGGGAUUAUUGAUUGGGCGUAACAUGAGGAUCACCCAUGUUCCACAGAAGGGCUGGAGAAGA,107,68.3,–,–,–
GUGAAGAUCCUAGGAUAUGAGACACCCGUAAGCUCAGAAGGAGGACGCGUAGAGGGUAACAUGAGGAUCACCCAUGUGAGUAAG,–,–,16.9,12.2,–
UCUAUGUUAGGAUAUCUGUUGCAUGCCUGGCCGCGAUGCAAAGAGAAGGAACAUGAGGAUCACCCAUGUCAUAU,19.3,41.6,–,–,–
GCCAUAAUCUGAGGAUAUAGAGAGAUAAGGAAGCACAUGAGGAUCACCCAUGUCCGUGGUAUAGGCAAGAAGGCAGCUGGAAUC,–,–,15.3,15.7,–
AUUUCAUGUGUAGGAUAUCGCAUUCAGAACUAGCCAUCCACAUGAGGAUCACCCAUGUGUGCGGGCGAGAAGGACACGAGGGCA,–,–,9.72,7.55,–
UAUUGUAUAGGAUAUACAUGAGGAUCACCCAUGUUCGAUGUUUGGAGCCUGCUUCAUAGUAGAAGGAUACGCCC,16.3,16.7,–,–,–
GGAUGGGUGGAAGGAUAUGAGCCCAGGACAUGAGGAUCACCCAUGUGUAGUUCAGUCUCUAAUUCUCAGAAGGUCCAGAUUCUA,18.1,21.5,–,–,–
GCUGUAAAGGAGAAGGUGAAUCGUAAGCUUGGUCAAGGAUAUCCGACUGGACAUGGCUGCAGACAUGAGGAUCACCCAUGUGCG,237,113,–,–,–
